Laboratory results taken from ChEMBL document CHEMBL5360632, “Quinazolinone Compounds Have Potent Antiviral Activity against Zika and Dengue Virus” (J Med Chem, 2023).

Legend:
Zika virus [1] = experiment: (§1) Antiviral activity against ZIKV FLR infected in Vero cells assessed as inhibition of viral replication by measuring reduction in cytopathic effect at 10 uM preincubated with compounds for 2 hrs followed by replacement with fresh media containing compounds and measured after 48 hrs by MTT assay relative to control; assay type: functional; conditions: time 50 hrs
How it was run: (§2)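 Monolayers of 2 × 10^4 cells/well in DMEM with 2% FBS. Infected at 0.1 MOI together with compound for 2h. Wells washed with PBS, then fresh medium with compound added in duplicate and incubated 48h at 37 °C. Supernatant titred by end-point dilution: half-log dilutions on Vero monolayers in quadruplicate for 5–7 days, CPE by microscope then MTT. TCID50 compared with untreated; EC50 from dose-response fit of ≥2 independent experiments.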

Zika virus [2] = experiment: Antiviral activity against ZIKV FLR infected in Vero cells assessed as inhibition of viral replication by measuring reduction in cytopathic effect preincubated with compounds for 2 hrs followed by replacement with fresh media containing compounds and measured after 48 hrs by MTT assay; assay type: functional, organism-based; how it was run: as §2
Zika virus [3] = experiment: Antiviral activity against ZIKV FLR infected in Vero cells assessed as reduction in number of viral RNA copies by qRT-PCR analysis; assay type: functional, organism-based; conditions: dose 0.3-10 µM
How it was run: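 Viral RNA measured in cell supernatant after compound treatment. Copies/mL calculated from a standard curve.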

U-87 MG = experiment: Cytotoxicity against human U87 cells assessed as reduction in cell viability; assay type: toxicity, cell-based; conditions: u-87mg atcc
Zika virus [4] = experiment: as §1, with “1” for “10”; assay type: functional; conditions: time 50 hrs; how it was run: as §2
Zika virus [5] = experiment: Antiviral activity against ZIKV FLR infected in mosquito C6/36 cells assessed as inhibition of viral replication pretreated with compounds for 2 hrs followed by replacement with fresh medium containing compound and measured after 48 hrs bt MTT assay; assay type: functional, organism-based; how it was run: as §2
dengue virus type 2 = experiment: Antiviral activity against Dengue virus serotype 2 K0049 infected in Vero cells assessed as inhibition of viral replication pretreated for 2 hrs followed by replacement with fresh medium containing compound and measured after 48 hrs by MTT assay; assay type: functional, organism-based; how it was run: as §2
Zika virus [6] = experiment: Antiviral activity against ZIKV FLR infected in human U87 cells assessed as inhibition of viral replication pretreated with compounds for 2 hrs followed by replacement with fresh medium containing compound and measured after 48 hrs by MTT assay; assay type: functional, organism-based; conditions: U-87 MG; how it was run: as §2
Zika virus [7] = experiment: Antiviral activity against ZIKV FLR infected in Vero cells assessed as inhibition of viral replication by measuring log reduction in cytopathic effect at 10 uM preincubated with compounds for 2 hrs followed by replacement with fresh media containing compounds and measured after 48 hrs by MTT assay; assay type: functional; conditions: time 50 hrs; how it was run: as §2
Zika virus [8] = experiment: Antiviral activity against ZIKV FLR infected in Vero cells assessed as inhibition of viral replication by measuring log reduction in cytopathic effect at 1 uM preincubated with compounds for 2 hrs followed by replacement with fresh media containing compounds and measured after 48 hrs by MTT assay; assay type: functional; conditions: time 50 hrs; how it was run: as §2
Vero = experiment: Cytotoxicity against African green monkey Vero cells at 10 uM; assay type: toxicity, cell-based; conditions: chlorocebus sabaeus
How it was run: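 Vero monolayers in 96-well plates, treated with compound at 10 μM in duplicate for 72 h during the phenotypic anti-ZIKV screen (0.1 MOI ZIKV FLR strain). An MTT assay optionally quantified viable cells.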

## COc1cccc(/C=C/c2nc3ccc(N4CCCCC4)cc3c(=O)n2-c2cccc(C(F)(F)F)c2)n1
Zika virus [1]
  inhibition at 10 µM: 99%

## CC(C)(C)c1ccc(-n2c(/C=C/c3cncc(Br)c3)nc3ccccc3c2=O)cc1
Zika virus [1]
  inhibition at 10 µM: 0%

## COc1cccc(/C=C/c2nc3ccc(N4CCCCC4)cc3c(=O)n2-c2cccc(C(C)(C)C)c2)n1
Zika virus [2]
  EC50: 0.9 µM
Zika virus [1]
  inhibition at 10 µM: 99.9%
Zika virus [3]
  Activity: Dose-Dependent Effect
U-87 MG
  CC50: > 20 µM
Zika virus [4]
  inhibition at 1 µM: 90%
Zika virus [5]
  EC50: 0.75 µM
Dengue virus type 2
  EC50: 0.16 µM
Zika virus [6]
  EC50: 0.82 µM

## CC(C)(C)c1ccc(-n2c(/C=C/c3cncnc3)nc3ccccc3c2=O)cc1
Zika virus [1]
  inhibition at 10 µM: 0%

## CC(C)(C)c1cccc(-n2c(/C=C/c3cccnc3)nc3ccccc3c2=O)c1
Zika virus [1]
  inhibition at 10 µM: 0%

## O=c1c2ccccc2nc(/C=C/c2cccnc2)n1-c1ccccc1
Zika virus [1]
  inhibition at 10 µM: 0%

## COc1cccc(/C=C/c2nc3ccc(N4CCCC4)cc3c(=O)n2-c2cccc(C(C)(C)C)c2)n1
Zika virus [1]
  inhibition at 10 µM: 68.4%

## COc1cccc(/C=C/c2nc3ccc(N4CCOCC4)cc3c(=O)n2-c2cccc(C)c2)n1
Zika virus [1]
  inhibition at 10 µM: 90%

## CC(C)(C)c1cccc(-n2c(/C=C/c3ccncc3)nc3ccc(N4CCCCC4)cc3c2=O)c1
Zika virus [1]
  inhibition at 10 µM: 68.4%

## COc1cccc(/C=C/c2nc3ccc(N4CCN(C(=O)OC(C)(C)C)CC4)cc3c(=O)n2-c2cccc(C(C)(C)C)c2)c1
Zika virus [1]
  inhibition at 10 µM: 99%

## CC(C)(C)c1cccc(-n2c(/C=C/c3ccc(C(F)(F)F)nc3)nc3ccccc3c2=O)c1
Zika virus [7]
  log(activity): 0.5
Zika virus [1]
  inhibition at 10 µM: 90%

## COc1cccc(CCc2nc3ccc(N4CCOCC4)cc3c(=O)n2-c2cccc(C(C)(C)C)c2)n1
Zika virus [1]
  inhibition at 10 µM: 0%

## CCN(CC)c1ccc2nc(/C=C/c3cccc(OC)n3)n(-c3cccc(C(C)(C)C)c3)c(=O)c2c1
Zika virus [7]
  log(activity): 3
Zika virus [1]
  inhibition at 10 µM: 99.9%
Zika virus [4]
  inhibition at 1 µM: 68.4%
Zika virus [8]
  log(activity): 0.5

## COc1cccc(-n2c(/C=C/c3cccnc3)nc3ccccc3c2=O)c1
Zika virus [7]
  log(activity): 0.5
Zika virus [1]
  inhibition at 10 µM: 68.4%

## CC(C)(C)c1cccc(-n2c(/C=C/c3ccc4ccccc4c3)nc3ccccc3c2=O)c1
Zika virus [1]
  inhibition at 10 µM: 68.4%

## CC(C)(C)c1cccc(-n2c(/C=C/c3cncnc3)nc3ccccc3c2=O)c1
Zika virus [1]
  inhibition at 10 µM: 68.4%

## COc1ccccc1/C=C/c1nc2ccccc2c(=O)n1-c1cccc(C(C)(C)C)c1
Zika virus [1]
  inhibition at 10 µM: 0%

## COc1cccc(/C=C/c2nc3ccc(N4CCCCC4)cc3c(=O)n2-c2cccc(C(C)(C)C)c2)c1
Zika virus [1]
  inhibition at 10 µM: 99.9%
Zika virus [4]
  inhibition at 1 µM: 68.4%

## COc1cccc(/C=C/c2nc3ccc(C4=CCOCC4)cc3c(=O)n2-c2cccc(C(C)(C)C)c2)n1
Zika virus [1]
  inhibition at 10 µM: 96.8%

## COc1cccc(/C=C/c2nc3ccc(N4CCC(N5CCOCC5)CC4)cc3c(=O)n2-c2cccc(C(F)(F)F)c2)n1
Zika virus [1]
  inhibition at 10 µM: 68.4%

## COc1cccc(/C=C/c2nc3ccc(N4CCCCC4)cc3c(=O)n2-c2cccc(C)c2)n1
Zika virus [1]
  inhibition at 10 µM: 99.9%
Zika virus [4]
  inhibition at 1 µM: 0%

## COc1cccc(/C=C/c2nc3ccc(OC)cc3c(=O)n2-c2cccc(C(C)(C)C)c2)c1
Zika virus [1]
  inhibition at 10 µM: 0%

## Cc1ccccc1-n1c(/C=C/c2cccnc2)nc2ccccc2c1=O
Zika virus [1]
  inhibition at 10 µM: 0%

## COc1cccc(/C=C/c2nc3ccc(-c4ccc(N(C)C)cc4)cc3c(=O)n2-c2cccc(C(C)(C)C)c2)n1
Zika virus [1]
  inhibition at 10 µM: 96.8%

## COc1cccc(-n2c(/C=C/c3cccc(OC)n3)nc3ccc(N4CCOCC4)cc3c2=O)c1
Zika virus [1]
  inhibition at 10 µM: 99%

## COc1cccc(-c2ccc3nc(/C=C/c4cccc(OC)n4)n(-c4cccc(C(C)(C)C)c4)c(=O)c3c2)c1
Zika virus [1]
  inhibition at 10 µM: 0%

## COc1cccc(/C=C/c2nc3ccc(Cl)cc3c(=O)n2-c2cccc(C(C)(C)C)c2)n1
Zika virus [1]
  inhibition at 10 µM: 0%

## COc1cccc(/C=C/c2nc3ccc(-c4ccncc4)cc3c(=O)n2-c2cccc(C(C)(C)C)c2)n1
Zika virus [1]
  inhibition at 10 µM: 0%

## CC(C)(C)c1ccc(-n2c(/C=C/c3cccnc3)nc3ccccc3c2=O)cc1
Zika virus [1]
  inhibition at 10 µM: 0%

## Cc1cccc(-n2c(/C=C/c3cccnc3)nc3ccccc3c2=O)c1
Zika virus [1]
  inhibition at 10 µM: 0%

## COc1cccc(/C=C/c2nc3ccc(N4CCN(C(=O)OC(C)(C)C)CC4)cc3c(=O)n2-c2cccc(C(C)(C)C)c2)n1
Zika virus [1]
  inhibition at 10 µM: 99%

## COc1cccc(/C=C/c2nc3ccc(N4CCN(C)CC4)cc3c(=O)n2-c2cccc(C(C)(C)C)c2)n1
Vero
  Activity: Toxic

## COc1ccc2nc(/C=C/c3cccc(OC)n3)n(-c3cccc(C(C)(C)C)c3)c(=O)c2c1
Zika virus [1]
  inhibition at 10 µM: 0%

## COc1cccc(CCc2nc3ccc(N4CCCCC4)cc3c(=O)n2-c2cccc(C(C)(C)C)c2)n1
Zika virus [1]
  inhibition at 10 µM: 0%

## CC(C)(C)c1cccc(-n2c(/C=C/c3ccc(C(F)(F)F)nc3)nc3ccc(N4CCCCC4)cc3c2=O)c1
Zika virus [1]
  inhibition at 10 µM: 90%

## COc1cccc(/C=C/c2nc3ccccc3c(=O)n2-c2cccc(C(C)(C)C)c2)c1
Zika virus [1]
  inhibition at 10 µM: 0%

## COc1cccc(-n2c(/C=C/c3cccc(OC)n3)nc3ccc(N4CCC(N5CCOCC5)CC4)cc3c2=O)c1
Zika virus [1]
  inhibition at 10 µM: 99.9%
Zika virus [4]
  inhibition at 1 µM: 68.4%

## COc1cccc(/C=C/c2nc3ccc(-c4ccc(N5CCCC5)cc4)cc3c(=O)n2-c2cccc(C(C)(C)C)c2)n1
Zika virus [1]
  inhibition at 10 µM: 96.8%

## CC(C)(C)c1cccc(-n2c(/C=C/c3ccncc3)nc3ccccc3c2=O)c1
Zika virus [1]
  inhibition at 10 µM: 68.4%

## CC(C)(C)c1cccc(-n2c(/C=C/c3ccccc3)nc3ccccc3c2=O)c1
Zika virus [1]
  inhibition at 10 µM: 0%

## COc1cccc(/C=C/c2nc3ccccc3c(=O)n2-c2cccc(C(C)(C)C)c2)n1
Zika virus [1]
  inhibition at 10 µM: 0%

## COc1cccc(/C=C/c2nc3ccc(N4CCNCC4)cc3c(=O)n2-c2cccc(C(C)(C)C)c2)n1
Vero
  Activity: Toxic

## COc1cccc(/C=C/c2nc3ccc(N4CCC(N5CCOCC5)CC4)cc3c(=O)n2-c2cccc(C)c2)n1
Zika virus [1]
  inhibition at 10 µM: 99.9%
Zika virus [4]
  inhibition at 1 µM: 0%

## COc1ncccc1/C=C/c1nc2ccccc2c(=O)n1-c1cccc(C(C)(C)C)c1
Zika virus [7]
  log(activity): 0.5
Zika virus [1]
  inhibition at 10 µM: 68.4%

## CC(C)(C)c1cccc(-n2c(/C=C/c3ccc4ccccc4c3)nc3ccc(N4CCCCC4)cc3c2=O)c1
Zika virus [1]
  inhibition at 10 µM: 99.7%

## NCc1ccc(-c2ncc(OCC3CCNCC3)nc2-c2ccc(-c3ccoc3)cc2)cc1
Zika virus [4]
  inhibition at 1 µM: 68%

## COc1cccc(/C=C/c2nc3ccc(N4CCOCC4)cc3c(=O)n2-c2cccc(C(F)(F)F)c2)n1
Zika virus [1]
  inhibition at 10 µM: 0%

## COc1cccc(/C=C/c2nc3ccc(N4CCC(N5CCOCC5)CC4)cc3c(=O)n2-c2cccc(C(C)(C)C)c2)n1
Zika virus [1]
  inhibition at 10 µM: 99.9%
Zika virus [4]
  inhibition at 1 µM: 90%

## CC(C)(C)c1cccc(-n2c(/C=C/c3ccc(C(F)(F)F)cc3)nc3ccccc3c2=O)c1
Zika virus [1]
  inhibition at 10 µM: 90%

## COc1cccc(-n2c(/C=C/c3cccc(OC)n3)nc3ccc(N4CCCCC4)cc3c2=O)c1
Zika virus [2]
  EC50: 0.21 µM
Zika virus [1]
  inhibition at 10 µM: 99.9%
U-87 MG
  CC50: > 20 µM
Zika virus [4]
  inhibition at 1 µM: 90%
Zika virus [5]
  EC50: 0.77 µM
Dengue virus type 2
  EC50: 0.56 µM
Zika virus [6]
  EC50: 0.69 µM

## CCN(CC)CCCC(C)Nc1ccnc2cc(Cl)ccc12 (configuration not stated) [CHLOROQUINE]
Zika virus [1]
  inhibition at 10 µM: 90%

## COc1cccc(/C=C/c2nc3ccc(-c4ccc(F)cc4)cc3c(=O)n2-c2cccc(C(C)(C)C)c2)n1
Zika virus [1]
  inhibition at 10 µM: 99%

## COc1cc(/C=C/c2nc3ccc(N4CCN(C)CC4)cc3c(=O)n2-c2cccc(C(C)(C)C)c2)cc(OC)c1
Vero
  Activity: Toxic
